Key:
[1] = In-vitro drug release, dialysis bag diffusion method; type: physicochemical; settings: PBS pH 7.4
How it was run: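 Dialysis bag (MW 12,500 Da, ~2.4 nm pores), pre-soaked 24 h in pH 7.4 PBS, filled with 2 mL drug-loaded lipid-carrier dispersion and sealed. Suspended in 100 mL pH 7.4 PBS at 37 ± 1°C under sink conditions, agitated at 100 rpm for 48 h.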

[2] = Pharmacokinetic study, single i.v. injection; type: in vivo, Wistar rats; settings: male, Wistar, rat, plasma, iv, 10 mg/kg
[3] = tested on: IL-2, IL-6, IL-1β, caspase-9; experiment: Proinflammatory cytokines and caspase-9 by ELISA; type: in vivo, Wistar rats; settings: DEN-induced rats
How it was run: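 IL-2, IL-6, IL-1β and caspase-9 were measured in hepatic tissue of DEN-induced HCC rats using commercial ELISA kits per manufacturer's instructions.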

COc1cc2ncnc(Nc3ccc(F)c(Cl)c3)c2cc1OCCCN1CCOCC1 [Gefitinib]
GF release ([1]; 48 hours): 95.63 ± 4.04%
GF released ([1]; within 4 hours): approximately 80%
AUC(0-inf) [2]: 41100 ± 13200 ng·h/mL
AUC(0-t) [2]: 33300 ± 9550 ng·h/mL
Cmax [2]: 7820 ± 1140 ng/mL
MRT inf [2]: 12.2 ± 2 h
half-life [2]: 7.66 ± 1.7 h
caspase 9 levels [3]: increased significantly
